Conditions in all cases: in vivo, 1 h; call rule not given here
One data set deals with Mus musculus. In words: Drug uptake in MHC-PPARalpha overexpressing transgenic mouse at 170 uCi, iv after 60 mins by microPET imaging analysis relative to wild type control. Type of data set: ADME, organism-based. In a few lines: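 Transgenic mice overexpressing PPAR-α in heart (ventricular PPAR-α protein about 15-fold above wild-type) and wild-type littermate controls. Dynamic microPET imaging over 0–60 min after intravenous injection of the carbon-11-labelled radiotracer. Radiochemical purity >98%. Cardiac accumulation was quantified as standard uptake values (SUV) and compared with wild-type animals.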

The subject of data set [1] is Liver. In words: Drug uptake in liver of MHC-PPARalpha overexpressing transgenic mouse at 170 uCi, iv after 60 mins by microPET imaging analysis. It is filed as ADME, organism-based. In short, it runs like this:
(§1)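 Dynamic microPET scan over 0–60 min after intravenous injection of the 11C-labelled tracer. Transgenic mice had cardiac-ventricle PPAR-α protein about 15-fold above wild-type littermates. Data were analysed as standard uptake values (SUV).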

In the next data set the test system is Heart. In words: Drug uptake in heart of MHC-PPARalpha overexpressing transgenic mouse at 170 uCi, iv after 60 mins by microPET imaging analysis. It is filed as ADME, organism-based. In a few lines:
as §1

Data set [2] in a line: Drug uptake in cardiac tissue of MHC-PPARalpha overexpressing transgenic mouse at 170 uCi, iv after 60 mins by post-PET gamma counting analysis. Type of data set: ADME, organism-based, Heart. In short, it runs like this: (§2)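 Biodistribution done after PET: tissues were collected after the 0–60 min dynamic scan following intravenous injection of the 11C-labelled tracer. Transgenic mice with about 15-fold ventricular PPAR-α overexpression were used alongside wild-type littermate controls. Uptake was expressed as %ID/g.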

Data set [3] can be described thus: Drug uptake in wild type mouse cardiac tissue at 170 uCi, iv after 60 mins by post-PET gamma counting analysis. Type of data set: ADME, organism-based, Heart. In short, it runs like this:
as §2

Data set [4] deals with Blood. In words: Drug uptake in blood of MHC-PPARalpha overexpressing transgenic mouse at 170 uCi, iv after 60 mins by post-PET gamma counting analysis. Type of data set: ADME, organism-based. In short, it runs like this: as §2
The test system of data set [5] is Blood. In words: Drug uptake in wild type mouse blood at 170 uCi, iv after 60 mins by post-PET gamma counting analysis. It is filed as ADME, organism-based. In a few lines:
as §2

In data set [6] the test system is Lung. Briefly: Drug uptake in lungs of MHC-PPARalpha overexpressing transgenic mouse at 170 uCi, iv after 60 mins by post-PET gamma counting analysis. Type of data set: ADME, organism-based. In short, it runs like this:
as §2

Data set [7] has as its system Lung. In words: Drug uptake in wild type mouse lungs at 170 uCi, iv after 60 mins by post-PET gamma counting analysis. Type of data set: ADME, organism-based. In a few lines:
as §2

The test system of data set [8] is Liver. Briefly: Drug uptake in liver of MHC-PPARalpha overexpressing transgenic mouse at 170 uCi, iv after 60 mins by post-PET gamma counting analysis. Type of data set: ADME, organism-based. In a few lines: as §2
The test system of data set [9] is Liver. In words: Drug uptake in wild type mouse liver at 170 uCi, iv after 60 mins by post-PET gamma counting analysis. Type of data set: ADME, organism-based. In a few lines: as §2
Data set [10] deals with Spleen. Briefly: Drug uptake in spleen of MHC-PPARalpha overexpressing transgenic mouse at 170 uCi, iv after 60 mins by post-PET gamma counting analysis. It is filed as ADME, organism-based. In a few lines: as §2
For data set [11], the system named is Spleen. Briefly: Drug uptake in wild type mouse spleen at 170 uCi, iv after 60 mins by post-PET gamma counting analysis. Type of data set: ADME, organism-based. In a few lines: as §2
For data set [12], the system named is Kidney. In words: Drug uptake in kidney of MHC-PPARalpha overexpressing transgenic mouse at 170 uCi, iv after 60 mins by post-PET gamma counting analysis. It is filed as ADME, organism-based. In a few lines:
as §2

Data set [13] concerns Kidney. Briefly: Drug uptake in wild type mouse kidney at 170 uCi, iv after 60 mins by post-PET gamma counting analysis. Type of data set: ADME, organism-based. In a few lines:
as §2

Data set [14] deals with Muscle tissue. Briefly: Drug uptake in muscle of MHC-PPARalpha overexpressing transgenic mouse at 170 uCi, iv after 60 mins by post-PET gamma counting analysis. It is filed as ADME, organism-based. In a few lines:
as §2

Data set [15] relates to Muscle tissue. Briefly: Drug uptake in wild type mouse muscle at 170 uCi, iv after 60 mins by post-PET gamma counting analysis. Type of data set: ADME, organism-based. In a few lines:
as §2

With `CC(C)(Sc1ccc(CCN(CCCCC2CCCCC2)C(=O)Nc2ccc(O[11CH3])cc2)cc1)C(=O)O`, the “fold change (FC)” value in the data set with Mus musculus worked out at 2. Further, the Drug uptake entry with Liver [1] is listed as “Active”; in the data set on Heart it was “Active”; in data set [2] it was 1.09 % ID/g; in data set [3], 0.479 % ID/g; in the data set on Blood [4] it was 0.42 % ID/g; in the data set with Blood [5] it was 0.42 % ID/g. Further, the Drug uptake in the data set with Lung [6] came to 2.65 % ID/g; with Lung [7], 2.11 % ID/g; with Liver [8], 55.3 % ID/g; with Liver [9], 60.69 % ID/g; in the data set with Spleen [10] it was 1.33 % ID/g; in the data set on Spleen [11], 1.55 % ID/g. Also, the Drug uptake stood at 2.58 % ID/g in the data set on Kidney [12], 2.01 % ID/g with Kidney [13], 0.36 % ID/g with Muscle tissue [14] and 0.35 % ID/g in the data set on Muscle tissue [15].

Values taken from ChEMBL document CHEMBL2086268, “Synthesis, radiolabeling and initial in vivo evaluation of [(11)C]KSM-01 for imaging PPAR-α receptors” (Bioorg Med Chem Lett, 2012).
